Reference: ChEMBL document CHEMBL4118039, “Inflammation Modulatory Phorbol Esters from the Seeds of Aquilaria malaccensis” (J Nat Prod, 2017)

Experiments:
[1] = tested on: A549; test: Cytotoxicity against human A549 cells assessed as reduction in cell viability after 72 hrs by MTT assay; format: functional, cell-based; conditions: A549, 72 h
[2] = tested on: HepG2; test: Cytotoxicity against human HepG2 cells assessed as reduction in cell viability after 72 hrs by MTT assay; format: functional, cell-based; conditions: HepG2, 72 h
[3] = tested on: Neutrophil; test: Proinflammatory activity in human neutrophils assessed as superoxide anion generation at 10 uM incubated for 5 mins by spectrophotometric method relative to control; format: ADME, cell-based
Method in brief: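 Neutrophils at 3 × 10^5/mL in Ca2+-free HBSS pH 7.4, supplemented with 0.5 mg/mL ferricytochrome c and 1 mM Ca2+. Equilibrated 2 min at 37 °C, then exposed to compound at 10 μM for 5 min without fMLF/CB. SOD-inhibitable cytochrome c reduction followed continuously at 550 nm with stirring; expressed versus fMLF/CB-activated response as 100%. Means ± SEM, n = 3−5.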

[4] = tested on: Neutrophil; test: Anti-inflammatory activity in human neutrophils assessed as inhibition of fMLF/CB-induced elastase release by measuring degranulation of azurophilic granules using MeOSuc-Ala-Ala-ProVal-p-nitroanilide as substrate preincubated for 5 mins followed by CB/fMLF stimulation; format: functional, cell-based
Method in brief: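 Neutrophils from human blood (dextran sedimentation, Ficoll-Hypaque, hypotonic lysis of red cells; >98% viable by trypan blue) held in Ca2+-free HBSS pH 7.4 at 4 °C. Cells at 3 × 10^5/mL with 100 μM substrate, 2 min at 37 °C, compound 5 min, then fMLF 100 nM/CB 0.5 μg/mL. A405 followed continuously. Expressed as % of drug-free fMLF/CB control; three repeats.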

[5] = tested on: Neutrophil; test: Anti-inflammatory activity in human neutrophils assessed as inhibition of fMLF/CB-induced superoxide anion generation preincubated for 5 mins followed by CB stimulation for 3 mins and subsequent fMLF stimulation for 10 mins by spectrophotometric method; format: functional, cell-based
Method in brief: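 Same neutrophil preparation. Cells at 3 × 10^5/mL with 0.5 mg/mL ferricytochrome c and 1 mM Ca2+, 2 min at 37 °C, then compound or DMSO 5 min, CB 1 μg/mL 3 min, fMLF 100 nM 10 min. SOD-inhibitable cytochrome c reduction read continuously at 550 nm with stirring. Means ± SEM, n = 3−5.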

[6] = tested on: Neutrophil; test: Proinflammatory activity in human neutrophils assessed as elastase release by measuring degranulation of azurophilic granules using MeOSuc-Ala-Ala-ProVal-p-nitroanilide as substrate incubated for 5 mins relative to control; format: cell-based
Method in brief: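 Neutrophils isolated from human blood by dextran sedimentation, Ficoll-Hypaque centrifugation and hypotonic erythrocyte lysis, >98% viable by trypan blue, held in Ca2+-free HBSS pH 7.4 at 4 °C. Cells at 3 × 10^5/mL with 100 μM substrate, equilibrated 2 min at 37 °C, then compound at 10 μM for 5 min without fMLF/CB. A405 monitored continuously; expressed versus fMLF/CB-stimulated release taken as 100%.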

[7] = tested on: Neutrophil; test: Proinflammatory activity in human neutrophils assessed as superoxide anion generation at 10 uM preincubated for 5 mins followed by CB addition measured after 3 mins by spectrophotometric method relative to control; format: ADME, cell-based; conditions: 0.05 h
Method in brief: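 Cytochrome c reduction at 550 nm as above (0.5 mg/mL ferricytochrome c, 1 mM Ca2+, 37 °C, 3 × 10^5 neutrophils/mL). Compound 10 μM given without fMLF/CB stimulation, or with CB only. Expressed relative to the fMLF/CB response taken as 100%. Means ± SEM, n = 3−5.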

CC(=O)O[C@@]12[C@H](OC(=O)/C=C/C=C/C=O)[C@@H](C)[C@@]3(O)[C@@H](C=C(CO)C[C@]4(O)C(=O)C(C)=C[C@@H]34)[C@@H]1C2(C)C
IC50 [1]: > 10 µM
IC50 [2]: > 10 µM
Activity [3]: 106.1%
IC50 [4]: 2700 nM

O=c1cc(N2CCOCC2)oc2c(-c3ccccc3)cccc12 [LY-294002]
IC50 [5]: 1800 nM
IC50 [4]: 3300 nM

CCCCCCCCCC(=O)O[C@@]12C[C@@H](C)[C@@]3(O)[C@@H](C=C(CO)C[C@]4(O)C(=O)C(C)=C[C@@H]34)[C@@H]1C2(C)C
IC50 [1]: > 10 µM
IC50 [2]: > 10 µM
Activity [3]: 95.3%
IC50 [4]: 800 nM

CCCCCCCC/C=C\CCCCCCCC(=O)OCC(O)COC(=O)CCCCCCC/C=C\CCCCCCCC
IC50 [5]: > 10000 nM
IC50 [1]: > 10 µM
IC50 [2]: > 10 µM
IC50 [4]: > 10000 nM

CCCCCCCC/C=C\CCCCCCCC(=O)OCC1=C[C@H]2[C@@H]3C(C)(C)[C@]3(OC(C)=O)C[C@@H](C)[C@]2(O)[C@@H]2C=C(C)C(=O)[C@@]2(O)C1
IC50 [1]: > 10 µM
IC50 [2]: > 10 µM
Activity [3]: 18.1%
IC50 [4]: > 10000 nM

CCCCCCC[C@H](O)[C@@H](O)/C=C/C=C/C(=O)O[C@@H]1[C@@H](C)[C@@]2(O)[C@@H](C=C(CO)C[C@]3(O)C(=O)C(C)=C[C@@H]23)[C@@H]2C(C)(C)[C@]12OC(C)=O
Activity [6]: 9.2%
IC50 [1]: > 10 µM
IC50 [2]: > 10 µM
Activity [3]: 107.1%

CCCCCCCC/C=C\CCCCCCCC(=O)OCC(CO)OC(=O)CCCCCCCCCCCCCCC (stereo unspecified)
Activity [7]: 74.5%
IC50 [1]: > 10 µM
IC50 [2]: > 10 µM
IC50 [4]: > 10000 nM

CCCCCCCCCCCCCC(=O)O[C@@H]1[C@@H](C)[C@@]2(O)[C@@H](C=C(CO)C[C@]3(O)C(=O)C(C)=C[C@@H]23)[C@@H]2C(C)(C)[C@]12OC(C)=O [PHORBOL MYRISTATE ACETATE]
Activity [6]: 44.2%
Activity [3]: 102.7%

CCCCCCC[C@@H](O)[C@@H](O)/C=C/C=C/C(=O)O[C@@H]1[C@@H](C)[C@@]2(O)[C@@H](C=C(CO)C[C@]3(O)C(=O)C(C)=C[C@@H]23)[C@@H]2C(C)(C)[C@]12OC(C)=O
Activity [6]: 10.5%
IC50 [1]: > 10 µM
IC50 [2]: > 10 µM
Activity [3]: 106%

CCCCCCCC(=O)O[C@@]12C[C@@H](C)[C@@]3(O)[C@@H](C=C(CO)C[C@]4(O)C(=O)C(C)=C[C@@H]34)[C@@H]1C2(C)C
IC50 [1]: > 10 µM
IC50 [2]: > 10 µM
Activity [3]: 109.6%
IC50 [4]: 2100 nM
